Data published in ChEMBL document CHEMBL3600378 (J Med Chem, 2015).
Calls of active or inactive are those of the source. The rule behind the calls is not given here.

Columns and labels:
[1] = target: T1, Beta-3 adrenergic receptor (Homo sapiens, UniProt P13945); assay: Agonist activity at human recombinant beta3-adrenergic receptor expressed in CHO cells assessed as increase of cAMP level after 30 mins; format: functional, cell-based
Target sequence in this assay (P13945 whole entry): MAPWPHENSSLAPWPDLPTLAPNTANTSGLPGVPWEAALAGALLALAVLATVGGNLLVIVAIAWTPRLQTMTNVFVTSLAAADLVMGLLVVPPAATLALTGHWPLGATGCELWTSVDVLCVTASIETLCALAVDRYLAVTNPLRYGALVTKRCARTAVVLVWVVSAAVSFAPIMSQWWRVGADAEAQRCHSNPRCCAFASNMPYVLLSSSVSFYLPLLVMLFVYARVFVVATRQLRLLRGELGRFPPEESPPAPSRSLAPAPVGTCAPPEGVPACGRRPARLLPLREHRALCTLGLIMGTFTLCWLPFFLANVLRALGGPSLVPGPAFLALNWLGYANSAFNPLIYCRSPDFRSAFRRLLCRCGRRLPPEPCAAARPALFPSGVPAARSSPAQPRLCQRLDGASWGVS

[2] = target: T1, Beta-3 adrenergic receptor; assay: Intrinsic activity at human beta3-adrenergic receptor expressed in CHO cells assessed as increase of cAMP level after 30 mins relative to isoproterenol; format: functional, cell-based
Method in brief: (§1)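 Stably transfected CHO cells expressing human β1, β2 or β3 or marmoset β3 receptor were grown in Ham's F-12 with 10% FBS and geneticin, seeded at 2×10⁴ cells/well and grown about 20 h. Cells spent 15 min serum-free, then 30 min with compound in medium containing HEPES and isobutylmethylxanthine. Lysate cAMP was measured by kit. […] EC50 is the half-maximal concentration for each compound.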
Target sequence in this assay (P13945 whole entry, looked up): as the sequence (P13945 whole entry) above

[3] = target: Beta-1 adrenergic receptor (Homo sapiens, UniProt P08588); assay: Agonist activity at human beta1-adrenergic receptor expressed in CHO cells assessed as increase of cAMP level after 30 mins; format: functional, cell-based; method in brief: as §1
Sequence of Beta-1 adrenergic receptor (P08588 whole entry): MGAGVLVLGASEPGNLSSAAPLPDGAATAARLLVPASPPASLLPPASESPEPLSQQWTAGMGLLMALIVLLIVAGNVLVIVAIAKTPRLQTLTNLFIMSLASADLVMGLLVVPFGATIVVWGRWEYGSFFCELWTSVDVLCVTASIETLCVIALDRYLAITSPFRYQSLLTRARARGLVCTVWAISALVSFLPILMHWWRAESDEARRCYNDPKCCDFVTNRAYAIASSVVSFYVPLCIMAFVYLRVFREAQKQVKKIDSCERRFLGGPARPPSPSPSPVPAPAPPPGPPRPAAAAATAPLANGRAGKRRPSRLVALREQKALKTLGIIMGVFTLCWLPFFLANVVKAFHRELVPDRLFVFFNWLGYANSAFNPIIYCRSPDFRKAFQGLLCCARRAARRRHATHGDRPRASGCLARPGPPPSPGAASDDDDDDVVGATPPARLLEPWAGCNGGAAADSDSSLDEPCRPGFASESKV

[4] = target: Beta-2 adrenergic receptor (Homo sapiens, UniProt P07550); assay: Agonist activity at human beta2-adrenergic receptor expressed in CHO cells assessed as increase of cAMP level after 30 mins; format: functional, cell-based; method in brief: as §1
Sequence of Beta-2 adrenergic receptor (P07550 whole entry): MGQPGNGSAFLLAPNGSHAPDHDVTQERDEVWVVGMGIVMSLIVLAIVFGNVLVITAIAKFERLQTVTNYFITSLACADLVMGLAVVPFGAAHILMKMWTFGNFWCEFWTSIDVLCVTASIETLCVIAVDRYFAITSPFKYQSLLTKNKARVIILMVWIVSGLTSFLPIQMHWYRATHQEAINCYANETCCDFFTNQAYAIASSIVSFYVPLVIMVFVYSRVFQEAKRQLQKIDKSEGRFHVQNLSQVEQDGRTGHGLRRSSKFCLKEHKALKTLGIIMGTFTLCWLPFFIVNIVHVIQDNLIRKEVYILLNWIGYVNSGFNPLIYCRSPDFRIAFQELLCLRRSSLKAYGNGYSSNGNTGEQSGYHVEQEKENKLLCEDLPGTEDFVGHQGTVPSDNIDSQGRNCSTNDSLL

[5] = target: T2, Alpha-1A adrenergic receptor (Homo sapiens, UniProt P35348); assay: Agonist activity at human alpha1A-adrenergic receptor expressed in HEK293 cells assessed as calcium flux by fluorescence assay; format: functional, cell-based
T2 sequence (P35348 whole entry): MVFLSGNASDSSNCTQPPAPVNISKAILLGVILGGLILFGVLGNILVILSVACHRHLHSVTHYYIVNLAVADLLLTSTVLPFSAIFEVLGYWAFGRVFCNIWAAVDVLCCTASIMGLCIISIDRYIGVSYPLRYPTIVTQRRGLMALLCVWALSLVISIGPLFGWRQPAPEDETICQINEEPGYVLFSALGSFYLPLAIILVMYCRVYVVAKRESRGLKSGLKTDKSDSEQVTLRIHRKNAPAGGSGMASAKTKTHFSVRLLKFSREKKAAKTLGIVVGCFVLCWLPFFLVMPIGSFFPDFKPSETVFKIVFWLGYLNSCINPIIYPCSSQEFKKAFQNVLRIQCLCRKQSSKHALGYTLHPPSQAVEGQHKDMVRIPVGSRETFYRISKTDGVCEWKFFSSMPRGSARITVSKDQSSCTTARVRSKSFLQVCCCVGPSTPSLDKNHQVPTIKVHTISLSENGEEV

[6] = target: T3, Alpha-1A adrenergic receptor (Homo sapiens) (UniProt P35348); assay: Intrinsic activity at human alpha1A-adrenergic receptor expressed in HEK293 cells assessed as calcium flux by fluorescence assay relative to norepinephrine; format: functional, cell-based
T3 sequence (whole entry): T2 sequence (P35348 whole entry)

Homo sapiens = organism: Homo sapiens; assay: Selectivity ratio of EC50 for human alpha1A-adrenergic receptor to EC50 for human beta3-adrenergic receptor
Rattus norvegicus [7] = assay: Cardiotoxicity in anesthetized Sprague-Dawley rat assessed as increase in heart rate at 3 mg/kg, iv measured for 30 mins relative to control; format: toxicity, organism-based; settings: in vivo, 0.5 h
Method in brief: (§2)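 Male Sprague-Dawley rats (200-300 g) were anesthetized with sodium pentobarbital (50 mg/kg i.p. plus 25 mg/kg s.c.). The compound was injected via the cannulated left femoral vein once BP and HR were stable, and HR and MBP were recorded for 30 min. Results are the maximum % increase or decrease from baseline, as mean ± SEM. Where given, silodosin (0.01 mg/kg iv) preceded the compound.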

Rattus norvegicus [8] = assay: Cardiotoxicity in anesthetized Sprague-Dawley rat assessed as decrease in heart rate at 3 mg/kg, iv measured for 30 mins relative to control; format: toxicity, organism-based; parameters: scale not given: the % may be the effect or the level left; settings: in vivo, 0.5 h; method in brief: as §2
Rattus norvegicus [9] = assay: Cardiotoxicity in anesthetized Sprague-Dawley rat assessed as increase in mean blood pressure at 3 mg/kg, iv measured for 30 mins relative to control; format: toxicity, organism-based; settings: in vivo, 0.5 h; method in brief: as §2
Rattus norvegicus [10] = assay: Cardiotoxicity in anesthetized Sprague-Dawley rat assessed as decrease in mean blood pressure at 3 mg/kg, iv measured for 30 mins relative to control; format: toxicity, organism-based; parameters: scale not given: the % may be the effect or the level left; settings: in vivo, 0.5 h; method in brief: as §2
[11] = target: Beta-3 adrenergic receptor (Rattus norvegicus, UniProt P26255); assay: Agonist activity at rat beta3-adrenergic receptor
Sequence of Beta-3 adrenergic receptor (Rattus norvegicus, UniProt P26255) (P26255 whole entry): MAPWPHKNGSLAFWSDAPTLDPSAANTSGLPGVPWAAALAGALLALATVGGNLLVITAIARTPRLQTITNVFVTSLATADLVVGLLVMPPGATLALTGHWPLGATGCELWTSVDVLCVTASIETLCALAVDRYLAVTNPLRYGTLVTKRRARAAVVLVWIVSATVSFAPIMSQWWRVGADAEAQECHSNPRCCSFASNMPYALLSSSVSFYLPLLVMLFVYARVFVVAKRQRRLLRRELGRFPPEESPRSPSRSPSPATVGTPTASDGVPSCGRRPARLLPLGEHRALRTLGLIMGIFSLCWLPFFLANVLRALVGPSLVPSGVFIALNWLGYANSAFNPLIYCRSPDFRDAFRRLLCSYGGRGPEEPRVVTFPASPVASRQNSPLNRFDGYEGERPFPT

[12] = target: Beta-3 adrenergic receptor (Rattus norvegicus) (UniProt P26255); assay: Intrinsic activity at rat beta3-adrenergic receptor relative to isoproterenol
Sequence of Beta-3 adrenergic receptor (Rattus norvegicus) (P26255 whole entry): as above

[13] = Agonist activity at marmoset beta3-adrenergic receptor; parameters: species or system Callithrix jacchus; method in brief: as §1
Callithrix jacchus [14] = organism: Callithrix jacchus; assay: Agonist activity at marmoset beta3-adrenergic receptor relative to isoproterenol; method in brief: as §1
Callithrix jacchus [15] = organism: Callithrix jacchus; assay: Agonist activity at beta3-adrenergic receptor in isolated marmoset urinary bladder smooth muscle assessed as reduction of KCl-induced muscle contraction; format: tissue-based
Method in brief: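 Marmosets anesthetized with ketamine hydrochloride (15 mg/kg, i.m.) and exsanguinated. Bladder body strips (about 10-15 mm × 2-5 mm) were held in Krebs-Henseleit gassed with 95% O2/5% CO2 at 37 °C under 1 g resting tension and equilibrated over 30 min. Tension was recorded isometrically. After the top concentration, papaverine (final 10⁻⁴ mol/L) set each strip's maximum relaxation.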

| EC50 [1] [nM] | Intrinsic activity [2] [%] | EC50 [3] [nM] | EC50 [4] [nM] | EC50 [5] [nM] | Intrinsic activity [6] [%] | Ratio EC50 (Homo sapiens) | EC50 [11] [nM] | Intrinsic activity [12] [%] | EC50 [13] [nM] | Intrinsic activity (Callithrix jacchus [14]) [%] | Activity (Callithrix jacchus [15]) | Compound | Activity (Rattus norvegicus [7]) [%] | Activity (Rattus norvegicus [8]) [%] | Activity (Rattus norvegicus [9]) [%] | Activity (Rattus norvegicus [10]) [%] |
| --- | --- | --- | --- | --- | --- | --- | --- | --- | --- | --- | --- | --- | --- | --- | --- | --- |
| 17 | 72 | > 10000 | > 10000 | 1550 | 19 | 91 |  |  |  |  |  | CS(=O)(=O)Nc1cccc([C@@H](O)CNCCOc2ccc3c(C4CC4)n[nH]c3c2)c1 | 5.7 | 3.3 | 2.7 | 11 |
| 13 | 69 | > 10000 | > 10000 | > 10000 | 9.1 | > 769 | 535 | 95 | 15 | 75 | Active | CC(C)c1n[nH]c2cc(OCCNC[C@H](O)c3cccc(NS(C)(=O)=O)c3)ccc12 | 3.3 | 1.8 | 4.7 | 7.6 |
| 43 | 89 |  |  | 61 | 91 | 1.4 |  |  |  |  |  | CS(=O)(=O)Nc1cccc([C@@H](O)CNCCOc2ccc3c(Cl)n[nH]c3c2)c1 |  |  |  |  |
|  |  |  |  |  |  |  |  |  |  |  |  | Nc1nc(CC(=O)Nc2ccc(CCNC[C@H](O)c3ccccc3)cc2)cs1 [MIRABEGRON] | 10 |  | 3.5 | 38.3 |
| > 10000 | 29 |  |  | > 10000 | 6 |  |  |  |  |  |  | CS(=O)(=O)Nc1cccc([C@@H](O)CNCCOc2ccc3c(-c4ccccc4)n[nH]c3c2)c1 |  |  |  |  |
| 66 | 68 |  |  | > 10000 | 4 | > 151 |  |  |  |  |  | CS(=O)(=O)Nc1cccc([C@@H](O)CNCCOc2ccc3c(C4CCC4)n[nH]c3c2)c1 |  |  |  |  |
| 64 | 86 |  |  | 812 | 31 | 13 |  |  |  |  |  | CS(=O)(=O)Nc1cccc([C@@H](O)CNCCOc2ccc3c(C(F)(F)F)n[nH]c3c2)c1 |  |  |  |  |
| 40 | 70 |  |  | 252 | 60 | 6.3 |  |  |  |  |  | COc1n[nH]c2cc(OCCNC[C@H](O)c3cccc(NS(C)(=O)=O)c3)ccc12 |  |  |  |  |
| 14 | 78 | > 10000 | > 10000 |  | 31 | 61 |  |  |  |  |  | CCc1n[nH]c2cc(OCCNC[C@H](O)c3cccc(NS(C)(=O)=O)c3)ccc12 | 9.6 | 1.6 | 3.1 | 10.8 |
| 338 | 62 |  |  | > 10000 | 19 | > 30 |  |  |  |  |  | CC(C)(C)c1n[nH]c2cc(OCCNC[C@H](O)c3cccc(NS(C)(=O)=O)c3)ccc12 |  |  |  |  |
| 111 |  |  |  | 33 |  |  |  |  |  |  |  | CS(=O)(=O)Nc1cccc([C@@H](O)CNCCOc2ccc3c(CO)n[nH]c3c2)c1 |  |  |  |  |
| 71 | 69 |  |  | 277 | 59 | 3.9 |  |  |  |  |  | CCOc1n[nH]c2cc(OCCNC[C@H](O)c3cccc(NS(C)(=O)=O)c3)ccc12 |  |  |  |  |
